Measurements as given in ChEMBL document CHEMBL5303300, “EUbOPEN Chemogenomics Library - Multiplex” (2023).
Several values for one entry are separate records, joined by “and”; a condition that tells them apart may be missing. Identical values can stand only once.

What was measured:
U2OS = assay: Multiplex assay against U2OS; assay type: toxicity, cell-based; details: human, number of replicates 2
Method in brief: (§1)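 Phenotypes for tubulin, mitochondrial mass and membrane permeability are expressed as per cents of healthy-nucleus cells. Cells were stained live at seeding with Hoechst33342, BioTracker Green Microtubule Cytoskeleton Dye, MitoTracker Red and Annexin V Alexa Fluor 680, then imaged after compound addition on a CQ1 microscope at 37°C and 5% CO2. Machine-learning gating in CellPathfinder separated Hoechst high-intensity objects from normal cells, divided normal cells by nuclear state (healthy, pyknosed, fragmented) and divided pyknosed cells into mitotic or apoptotic.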

Fibroblast = assay: Multiplex assay against human fibroblast; assay type: toxicity, cell-based; details: number of replicates 2; method in brief: as §1
[1] = 24 h, 10 µM, compound concentration 10 uM
[2] = 48 h, 1 µM, compound concentration 1 uM
[3] = 48 h, 10 µM, compound concentration 10 uM
[4] = 12 h, 1 µM, compound concentration 1 uM
[5] = 12 h, 10 µM, compound concentration 10 uM
[6] = 24 h, 1 µM, compound concentration 1 uM

C[C@@H](OC[C@@]1(c2ccccc2)CC[C@]2(CCC(=O)N2)CN1)c1cc(C(F)(F)F)cc(C(F)(F)F)c1 [ROLAPITANT]
Population Apoptotic (%) (U2OS; [1]): 48% and 50%
Population Healthy Nuclei (%) (U2OS; [1]): 89% and 77%
Population Hoechst High Intensity Objects (%) (U2OS; [1]): 0%
Population Membrane Permeable-Phenotype (%) (U2OS; [1]): 0% and 3%
Population Mitochondria Different-Phenotype (%) (U2OS; [1]): 0% and 3%
Population Mitotic Cells (%) (U2OS; [1]): 51% and 50%
Population Normal (%) (U2OS; [1]): 99% and 100%
Population Pyknosed Nuclei (%) (U2OS; [1]): 7% and 5%
Population Tubulin-Different-Phenotype (%) (U2OS; [1]): 91% and 35%
Population Apoptotic (%) (U2OS; [2]): 40% and 48%
Population Fragmented Nuclei (%) (U2OS; [2]): 5% and 1%
Population Healthy Nuclei (%) (U2OS; [2]): 87% and 92%
Population Hoechst High Intensity Objects (%) (U2OS; [2]): 0%
Population Membrane Permeable-Phenotype (%) (U2OS; [2]): 1%
Population Mitochondria Different-Phenotype (%) (U2OS; [2]): 0%
Population Mitotic Cells (%) (U2OS; [2]): 60% and 51%
Population Normal (%) (U2OS; [2]): 100% and 99%
Population Pyknosed Nuclei (%) (U2OS; [2]): 6% and 5%
Population Tubulin-Different-Phenotype (%) (U2OS; [2]): 87% and 91%
Population Apoptotic (%) (U2OS; [3]): 48% and 28%
Population Fragmented Nuclei (%) (U2OS; [3]): 2% and 7%
Population Healthy Nuclei (%) (U2OS; [3]): 90% and 78%
Population Hoechst High Intensity Objects (%) (U2OS; [3]): 0%
Population Membrane Permeable-Phenotype (%) (U2OS; [3]): 0% and 4%
Population Mitochondria Different-Phenotype (%) (U2OS; [3]): 0% and 4%
Population Mitotic Cells (%) (U2OS; [3]): 51% and 71%
Population Normal (%) (U2OS; [3]): 100%
Population Pyknosed Nuclei (%) (U2OS; [3]): 6% and 13%
Population Apoptotic (%) (Fibroblast; [4]): 32% and 48%
Population Fragmented Nuclei (%) (Fibroblast; [4]): 7% and 12%
Population Healthy Nuclei (%) (Fibroblast; [4]): 76% and 62%
Population Hoechst High Intensity Objects (%) (Fibroblast; [4]): 0%
Population Membrane Permeable-Phenotype (%) (Fibroblast; [4]): 9% and 4%
Population Mitochondria Different-Phenotype (%) (Fibroblast; [4]): 4% and 2%
Population Mitotic Cells (%) (Fibroblast; [4]): 67% and 51%
Population Normal (%) (Fibroblast; [4]): 100% and 99%
Population Pyknosed Nuclei (%) (Fibroblast; [4]): 15% and 25%
Population Tubulin-Different-Phenotype (%) (Fibroblast; [4]): 26% and 13%
Total Cell Count (Fibroblast; [4]): 195 and 264
Population Apoptotic (%) (Fibroblast; [5]): 40% and 46%
Population Fragmented Nuclei (%) (Fibroblast; [5]): 17% and 10%
Population Healthy Nuclei (%) (Fibroblast; [5]): 67% and 71%
Population Hoechst High Intensity Objects (%) (Fibroblast; [5]): 0%
Population Membrane Permeable-Phenotype (%) (Fibroblast; [5]): 5% and 6%
Population Mitochondria Different-Phenotype (%) (Fibroblast; [5]): 7% and 3%
Population Mitotic Cells (%) (Fibroblast; [5]): 60% and 53%
Population Normal (%) (Fibroblast; [5]): 100%
Population Pyknosed Nuclei (%) (Fibroblast; [5]): 15% and 17%
Population Tubulin-Different-Phenotype (%) (Fibroblast; [5]): 45% and 26%
Total Cell Count (Fibroblast; [5]): 131 and 146
Population Apoptotic (%) (Fibroblast; [6]): 40% and 55%
Population Fragmented Nuclei (%) (Fibroblast; [6]): 15% and 13%
Population Healthy Nuclei (%) (Fibroblast; [6]): 74% and 66%
Population Hoechst High Intensity Objects (%) (Fibroblast; [6]): 0%
Population Membrane Permeable-Phenotype (%) (Fibroblast; [6]): 2% and 8%
Population Mitochondria Different-Phenotype (%) (Fibroblast; [6]): 1%
Population Mitotic Cells (%) (Fibroblast; [6]): 60% and 44%
Population Normal (%) (Fibroblast; [6]): 100%
Population Pyknosed Nuclei (%) (Fibroblast; [6]): 9% and 20%
Population Tubulin-Different-Phenotype (%) (Fibroblast; [6]): 19% and 18%
Total Cell Count (Fibroblast; [6]): 202 and 257
Population Apoptotic (%) (Fibroblast; [1]): 52% and 60%
Population Fragmented Nuclei (%) (Fibroblast; [1]): 23% and 16%
Population Healthy Nuclei (%) (Fibroblast; [1]): 62% and 66%
Population Hoechst High Intensity Objects (%) (Fibroblast; [1]): 0%
Population Membrane Permeable-Phenotype (%) (Fibroblast; [1]): 2% and 3%
Population Mitochondria Different-Phenotype (%) (Fibroblast; [1]): 14% and 5%
Population Mitotic Cells (%) (Fibroblast; [1]): 47% and 40%
Population Normal (%) (Fibroblast; [1]): 100%
Population Pyknosed Nuclei (%) (Fibroblast; [1]): 14% and 16%
Population Tubulin-Different-Phenotype (%) (Fibroblast; [1]): 59% and 28%
Total Cell Count (Fibroblast; [1]): 134 and 153
Population Apoptotic (%) (Fibroblast; [2]): 58% and 66%
Population Fragmented Nuclei (%) (Fibroblast; [2]): 13% and 11%
Population Healthy Nuclei (%) (Fibroblast; [2]): 78% and 74%
Population Hoechst High Intensity Objects (%) (Fibroblast; [2]): 0%
Population Membrane Permeable-Phenotype (%) (Fibroblast; [2]): 4% and 8%
Population Mitochondria Different-Phenotype (%) (Fibroblast; [2]): 1%
Population Mitotic Cells (%) (Fibroblast; [2]): 41% and 33%
Population Normal (%) (Fibroblast; [2]): 100%
Population Pyknosed Nuclei (%) (Fibroblast; [2]): 8% and 14%
Population Tubulin-Different-Phenotype (%) (Fibroblast; [2]): 14% and 11%
Total Cell Count (Fibroblast; [2]): 204 and 254
Population Apoptotic (%) (Fibroblast; [3]): 85% and 93%
Population Fragmented Nuclei (%) (Fibroblast; [3]): 32% and 23%
Population Healthy Nuclei (%) (Fibroblast; [3]): 58% and 67%
Population Hoechst High Intensity Objects (%) (Fibroblast; [3]): 0%
Population Membrane Permeable-Phenotype (%) (Fibroblast; [3]): 5% and 3%
Population Mitochondria Different-Phenotype (%) (Fibroblast; [3]): 3% and 6%
Population Mitotic Cells (%) (Fibroblast; [3]): 14% and 6%
Population Normal (%) (Fibroblast; [3]): 100%
Population Pyknosed Nuclei (%) (Fibroblast; [3]): 8% and 9%
Population Tubulin-Different-Phenotype (%) (Fibroblast; [3]): 44% and 20%
Total Cell Count (Fibroblast; [3]): 158 and 167
